Consider 13 molecules from ChEMBL document CHEMBL1146203, “Acridone-based inhibitors of inosine 5'-monophosphate dehydrogenase: discovery and SAR leading to the identification of N-(2-(6-(4-ethylpiperazin-1-yl)pyridin-3-yl)propan-2-yl)-2- fluoro-9-oxo-9,10-dihydroacridine-3-carboxamide (BMS-566419)” (J Med Chem, 2007).

The target of assay [1] is Inosine-5'-monophosphate dehydrogenase 2 (Homo sapiens, UniProt P12268). The assay can be described thus: Inhibition of human IMPDH2.
For assay [2], the system named is CCRF-CEM. The assay can be described thus: Inhibition of CEM cell proliferation. The conditions noted are these: Homo sapiens. The format is functional, cell-based. The procedure, abridged: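 Human CEM T-lymphoblasts grown in RPMI 1640 with 10% heat-inactivated FBS and penicillin/streptomycin. Seeded at 3000 cells/well with 0.5% DMSO; compounds tested in triplicate from 10 µM top concentration in 3-fold dilutions.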

In assay [3] the test system is PBMC. The assay can be described thus: Inhibition of T cell proliferation in PBMC cells. The format is functional, cell-based. The conditions noted are these: Homo sapiens. In a few lines: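 Human PBMCs isolated from heparinized whole blood by density gradient and plated at 5 × 10^4 cells/well in RPMI 1640 with 10% FBS. Stimulated with anti-CD3 OKT3 (200 ng/mL) plus soluble anti-CD28 (1 µg/mL). Compounds tested in triplicate from 3.3 µM in 3-fold dilutions with 0.5% DMSO for 72 h.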

The IC50 is the concentration that inhibits the measured activity by half.

In assay [1], `C[C@H](NC(=O)c1ccc2c(=O)c3ccccc3[nH]c2c1)c1ccccc1` displayed an IC50 of 431 nM.
Take `CC(C)(NC(=O)c1cc2[nH]c3ccccc3c(=O)c2cc1F)c1ccccc1`: the IC50 in assay [2] stood at 830 nM; in assay [1] it was 11 nM; in assay [3], 220 nM.
For `CC(C)(NC(=O)c1cc2[nH]c3ccccc3c(=O)c2cc1F)c1ccc(N2CCOCC2)nc1` the same measures were 660 nM, 20 nM and 210 nM.
For `CN(C)c1ccc(C(C)(C)NC(=O)c2cc3[nH]c4ccccc4c(=O)c3cc2F)cn1` the same measures were 850 nM, 22 nM and 340 nM.
In the same order, the values of `CC(C)(NC(=O)c1ccc2c(=O)c3ccccc3[nH]c2c1)c1cccnc1` are 2200 nM, 42 nM and 590 nM.
For the molecule `CC(C)(NC(=O)c1cc2[nH]c3ccccc3c(=O)c2cc1F)c1cccc(S(C)(=O)=O)c1`, the IC50 is 580 nM in assay [2], 12 nM in assay [1] and 280 nM in assay [3].
`CC(C)(NC(=O)c1ccc2c(=O)c3ccccc3[nH]c2c1)c1ccccc1`: the IC50 was found to be 19 nM in assay [1] and 730 nM in assay [3].
In assay [1], `C[C@@H](NC(=O)c1ccc2c(=O)c3ccccc3[nH]c2c1)c1ccccc1` came in with an IC50 of 95 nM.
Take `CC(C)(NC(=O)c1cc2[nH]c3ccccc3c(=O)c2cc1F)c1ccccn1`: the figures for the IC50 in assay [2] and in assay [1] were 1000 nM and 29 nM, respectively.
For `CC(C)(NC(=O)c1ccc2c(=O)c3ccccc3[nH]c2c1)c1ccccn1` the same measures were 2200 nM and 53 nM.
With `COc1cc(C(C)(C)NC(=O)c2cc3[nH]c4ccccc4c(=O)c3cc2F)cnc1N1CCOCC1`, the 50% inhibitory concentration (IC50) in assay [2] stood at 810 nM; in assay [1] it was 20 nM; in assay [3], 320 nM.
Consider `CN(C)c1cc(C(C)(C)NC(=O)c2cc3[nH]c4ccccc4c(=O)c3cc2F)ccn1`, for which the IC50 in assay [2] came out at 640 nM; in assay [1] it was 14 nM; in assay [3] it was 220 nM.
Turning to `Cc1cc(C(C)(C)NC(=O)c2cc3[nH]c4ccccc4c(=O)c3cc2F)cnc1N1CCOCC1`, the IC50 in assay [2] stood at 870 nM; in assay [1], 11 nM; in assay [3], 270 nM.
